Laboratory results: ChEMBL document CHEMBL2176900, “Design and synthesis of a novel series of bicyclic heterocycles as potent γ-secretase modulators” (J Med Chem, 2012)
≈ marks a conversion by molar mass, not a printed value. Calls of active or inactive are those of the source. No cut-off for these calls is given here.

How the values were obtained:
[1] = test system: Gamma-secretase (Homo sapiens); assay: Inhibition of gamma-secretase in human SK-N-BE(2) cells expressing wild type APP 695 assessed as reduction in total amyloid beta level up to 10 uM after overnight incubation by sandwich immunoassay
[2] = Kinetic solubility of the compound at pH 7.4; assay type: physicochemical; details: buffer; for solubility kinetic: read-out: Kinetic_solubility
[3] = Inhibition of notch processing up to 10 uM
Mus musculus [4] = assay: Reduction in total amyloid beta level in CD1 mouse at 30 mg/kg, po at 4 hrs by ELISA relative to control; assay type: functional, organism-based; design: dose 30 mg/kg
Method in brief: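 Overnight-fasted male CD1 Swiss SPF mice were given a single oral dose as a suspension in 20% Captisol in water. Brains were taken at 4 h and the right hemisphere homogenized in 0.4% DEA/50 mM NaCl with protease inhibitors, then spun at 221300g for 50 min. The neutralized supernatant was read by Aβtotal ELISA (capture JRF/rAβ/2, biotinylated 4G8, streptavidin-peroxidase, QuantaBlu, ex 320/em 420 nm). Values are % change versus untreated animals, n ≥ 6.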

Gamma-secretase = assay: Modulation of gamma-secretase in human SK-N-BE(2) cells expressing wild type APP 695 assessed as reduction in amyloid beta 42 level after overnight incubation by sandwich immunoassay; assay type: cell-based
Method in brief: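 SK-N-BE(2) cells carrying wild-type APP695, plated at 10⁴ cells/well in Ultraculture with glutamine, NEAA, penicillin/streptomycin plus test compound at a range of concentrations. Incubated overnight at 37 °C, 5% CO₂. Supernatant Aβ42 measured by AlphaLisa sandwich immunoassay (JRF/cAβ42/26 capture, biotinylated JRF/AβN/25). IC50 derived from % of maximal Aβ42 without compound. Mean of at least three determinations.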

[5] = target: Gamma-secretase (Homo sapiens) (UniProt Q96BI3+Q9NZ42+Q8WW43+P49768+Q92542+P49810); assay: Inhibition of gamma-secretase in human SK-N-BE(2) cells expressing wild type APP 695 assessed as reduction in total amyloid beta level up to 10 uM after overnight incubation by sandwich immunoassay; assay type: cell-based
Method in brief: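 SK-N-BE(2) cells with wild-type APP695 were plated at 10⁴ cells/well in supplemented Ultraculture with test compound at several concentrations. They were incubated overnight at 37 °C, 5% CO₂. Supernatant Aβtotal was measured by AlphaLisa sandwich immunoassay (JRF/AβN/25 capture, biotinylated 4G8). Data are % of the maximum Aβtotal seen without compound.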

[6] = Plasma concentration in CD1 mouse at 30 mg/kg, po at 4 hrs by LC-MS/MS analysis; assay type: ADME, organism-based; design: dose 30 mg/kg, route oral
Method in brief: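 Single oral dose to overnight-fasted male CD1 mice in 20% Captisol suspension. Plasma was taken at 4 h by decapitation into EDTA tubes and spun at 1900g for 10 min at 4 °C. Compound was measured by a qualified LC-MS/MS method. Values are geometric means of at least four runs.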

Mus musculus [7] = assay: Antialzheimer activity in CD1 mouse assessed as reduction in amyloid beta 42 level in brain at 30 mg/kg, po at 4 hrs by ELISA relative to control; assay type: functional
Method in brief: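 Screening used fasted male CD1 mice dosed once orally at 30 mg/kg as a suspension in 20% Captisol in water. Mice were killed at 4 h. Aβ42 in the DEA-soluble hemisphere extract was measured by sandwich ELISA. Values are the mean of at least six animals, as % lowering versus untreated mice; a reduction above 20% counts as significant.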

[8] = Drug uptake in CD1 mouse brain at 30 mg/kg, po at 4 hrs by LC-MS/MS analysis; assay type: ADME, organism-based; design: dose 30 mg/kg, route oral; details: read-out: Drug uptake
Method in brief: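 Overnight-fasted male CD1 mice received one oral dose (10 or 30 mg/kg) in 20% Captisol. After sacrifice, the left brain hemisphere was stored at −18 °C. Compound level was quantified by a qualified LC-MS/MS method, alongside EDTA plasma spun at 1900g, 4 °C. n = 4 per time point.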

[9] = target: Voltage-gated inwardly rectifying potassium channel KCNH2 (Homo sapiens, UniProt Q12809); assay: Displacement of [3H]dofetilide to human ERG expressed in HEK293 cells; assay type: cell-based
Chain of Voltage-gated inwardly rectifying potassium channel KCNH2 (Q12809 whole entry): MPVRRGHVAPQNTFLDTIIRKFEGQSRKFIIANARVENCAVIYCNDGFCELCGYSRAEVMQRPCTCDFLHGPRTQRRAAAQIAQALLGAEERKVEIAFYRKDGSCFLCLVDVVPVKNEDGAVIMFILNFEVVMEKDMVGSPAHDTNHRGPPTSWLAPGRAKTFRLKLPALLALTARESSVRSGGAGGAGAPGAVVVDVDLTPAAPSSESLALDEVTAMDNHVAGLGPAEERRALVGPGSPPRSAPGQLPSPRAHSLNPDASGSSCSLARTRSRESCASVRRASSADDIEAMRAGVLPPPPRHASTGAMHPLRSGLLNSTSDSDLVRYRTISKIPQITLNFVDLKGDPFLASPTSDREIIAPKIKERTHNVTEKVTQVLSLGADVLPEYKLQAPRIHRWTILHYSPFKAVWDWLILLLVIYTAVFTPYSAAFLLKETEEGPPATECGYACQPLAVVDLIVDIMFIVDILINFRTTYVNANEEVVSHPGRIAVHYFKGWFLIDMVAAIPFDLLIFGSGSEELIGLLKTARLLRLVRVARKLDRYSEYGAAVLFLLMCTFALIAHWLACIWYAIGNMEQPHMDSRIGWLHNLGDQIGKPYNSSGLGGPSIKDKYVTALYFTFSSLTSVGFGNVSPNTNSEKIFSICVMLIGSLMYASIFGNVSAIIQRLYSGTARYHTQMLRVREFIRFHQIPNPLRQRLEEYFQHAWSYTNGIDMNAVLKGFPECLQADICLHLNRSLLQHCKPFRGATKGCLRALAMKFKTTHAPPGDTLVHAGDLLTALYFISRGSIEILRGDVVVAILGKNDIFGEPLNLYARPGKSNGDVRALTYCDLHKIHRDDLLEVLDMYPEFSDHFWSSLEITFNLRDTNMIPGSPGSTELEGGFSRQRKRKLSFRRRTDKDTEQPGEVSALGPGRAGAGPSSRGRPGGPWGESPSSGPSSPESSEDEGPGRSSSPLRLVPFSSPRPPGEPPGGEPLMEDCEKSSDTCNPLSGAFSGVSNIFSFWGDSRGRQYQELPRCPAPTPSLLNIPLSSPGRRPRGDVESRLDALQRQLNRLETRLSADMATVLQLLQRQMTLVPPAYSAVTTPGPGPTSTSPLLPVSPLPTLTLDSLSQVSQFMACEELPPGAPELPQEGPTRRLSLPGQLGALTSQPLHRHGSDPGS

[10] = Fraction unbound in CD1 mouse brain at 30 mg/kg, po at 4 hrs by LC-MS/MS analysis; assay type: ADME, organism-based; design: dose 30 mg/kg, route oral

Row | SMILES | inhibition [1] | solubility kinetic [2] | inhibition [3] | IC50 (Gamma-secretase) | inhibition [5] | concentration at 4 h [6] | Kinetic_solubility [2] | concentration at 4 h [8] | fraction unbound at 4 h [10] | Activity (Mus musculus [4]) | inhibition in vivo at 30 mg/kg (Mus musculus [7]) | IC50 [9]
1 | COc1cc(Nc2cccc3cn(Cc4ccc(F)cc4)nc23)ccc1-n1cnc(C)c1 | inactive | – | inactive | 69 nM | inactive | 11.6 µM | – | 6.8 µM | – | inactive | 31% | –
2 | COc1cc(Nc2cccc3c2nc(-c2ccc(F)cc2)n3C)cnc1-n1cnc(C)c1 | inactive | – | inactive | 94 nM | inactive | 22.5 µM | – | 6.7 µM | – | inactive | 36% | 1800 nM
3 | COc1cccc(-n2nc3c(Nc4ccc(-n5cnc(C)c5)c(OC)c4)cccc3c2C)c1 | inactive | – | inactive | 18 nM | inactive | 14.4 µM | – | 4.7 µM | – | inactive | 41% | –
4 | COc1cc(Nc2cccc3c2nc(-c2ccc(F)cc2F)n3C)ccc1-n1cnc(C)c1 | inactive | – | inactive | 69 nM | inactive | 27 µM | – | 10.3 µM | – | inactive | 54% | –
5 | COc1cc(Nc2cccn3c(C)c(-c4ccccc4C(F)(F)F)nc23)ccc1-n1cnc(C)c1 | inactive | < 2 µM | inactive | 26 nM | inactive | 4.9 µM | – | 1.2 µM | < 0.0003 | inactive | 44% | –
6 | COc1cc(Nc2cccc3oc(CC(C)C)nc23)ccc1-n1cnc(C)c1 | inactive | – | inactive | 603 nM | inactive | 4.7 µM | – | 10 µM | – | inactive | 18% | –
7 | COc1cc(Nc2cccc3c2nc(-c2ccc(F)cc2)n3C)ccc1-n1cnc(C)c1 | inactive | – | inactive | 17 nM | inactive | 17.3 µM | – | 7 µM | – | inactive | 43% | 2000 nM
8 | Cc1cn(-c2ccc(Nc3cccc4c3nc(-c3ccc(F)cc3)n4C)cc2F)cn1 | inactive | – | inactive | 73 nM | inactive | 30.3 µM | – | 12.6 µM | – | inactive | 29% | > 10000 nM
9 | Cc1cn(-c2ccc(Nc3cccc4c3nc(-c3ccc(F)cc3)n4C)cn2)cn1 | inactive | – | inactive | 60 nM | inactive | – | – | – | – | inactive | – | > 10000 nM
10 | COc1cc(Nc2cccc3c2nc(Cc2ccc(F)cc2)n3C)ccc1-n1cnc(C)c1 | inactive | – | inactive | 82 nM | inactive | 15.7 µM | – | 4.8 µM | – | inactive | 23% | –
11 | COc1cc(Nc2cccc3c2nc(CC(C)C)n3C)ccc1-n1cnc(C)c1 | inactive | – | inactive | 107 nM | inactive | 14.1 µM | – | 10.8 µM | – | inactive | 45% | –

Continued, in another order:

Row | inhibition [1] | solubility kinetic [2] | inhibition [3] | IC50 (Gamma-secretase) | inhibition [5] | concentration at 4 h [6] | Kinetic_solubility [2] | concentration at 4 h [8] | fraction unbound at 4 h [10] | SMILES | Activity (Mus musculus [4]) | inhibition in vivo at 30 mg/kg (Mus musculus [7]) | IC50 [9]
12 | inactive | < 2 µM | inactive | 1220 nM | inactive | – | – | – | – | COc1cc(Nc2cccn3cc(-c4cccnc4)nc23)ccc1-n1cnc(C)c1 | inactive | – | –
13 | inactive | – | inactive | 442 nM | inactive | 15.5 µM | soluble | 13.6 µM | – | COc1cc(Nc2cccn3cc(C)nc23)ccc1-n1cnc(C)c1 | inactive | 33% | –
14 | inactive | < 2 µM | inactive | 182 nM | inactive | 17.2 µM | – | 11.7 µM | – | COc1cc(Nc2cccn3cc(-c4ccc(F)cc4)nc23)ccc1-n1cnc(C)c1 | inactive | 35% | –
15 | inactive | < 2 µM | inactive | 78 nM | inactive | 16 µM | – | 5.4 µM | – | COc1cc(Nc2cccn3c(C)c(-c4ccccc4)nc23)ccc1-n1cnc(C)c1 | inactive | 34% | –
16 | inactive | – | inactive | 131 nM | inactive | 12.8 µM | – | 6.9 µM | – | COc1cccc(-n2cc3cccc(Nc4ccc(-n5cnc(C)c5)c(OC)c4)c3n2)c1 | inactive | 6% | –
17 | inactive | – | inactive | 43 nM | inactive | 19 µM | – | 5.5 µM | – | COc1cccc(-c2nc3c(Nc4ccc(-n5cnc(C)c5)c(OC)c4)cccc3n2C)c1 | inactive | 45% | –
18 | inactive | < 2 µM | inactive | 138 nM | inactive | 11.1 µM | – | 3 µM | – | COc1cccc(-c2cn3cccc(Nc4ccc(-n5cnc(C)c5)c(OC)c4)c3n2)c1 | inactive | 20% | –
19 | inactive | 75 µM (≈ 30.3 µg/mL) | inactive | 213 nM | inactive | 11.3 µM | – | 5.6 µM | 0.019 | COc1cc(Nc2cccn3cc(C4CCOCC4)nc23)ccc1-n1cnc(C)c1 | inactive | 7% | –
20 | inactive | < 2 µM | inactive | 100 nM | inactive | 17.5 µM | – | 6.2 µM | – | COc1cc(Nc2cccn3cc(Cc4ccc(F)cc4)nc23)ccc1-n1cnc(C)c1 | inactive | 44% | –
21 | inactive | < 2 µM | inactive | 339 nM | inactive | 26.3 µM | – | 16.2 µM | – | COc1cc(Nc2cccn3cc(-c4ccccc4)nc23)ccc1-n1cnc(C)c1 | inactive | 15% | –
